An excerpt weighted towards active compounds, which were near 3% of everything screened.
UBC13 polyUb: inhibitors of human UBC13 polyubiquitin chain formation; P61088; TR-FRET; inhibition, % at 20 µM; hit rate 0.47% among 330,000; AID 485273; in the data active = inhibition above about 45%, passing the limit was not always enough
Target sequence (P61088 whole entry, looked up): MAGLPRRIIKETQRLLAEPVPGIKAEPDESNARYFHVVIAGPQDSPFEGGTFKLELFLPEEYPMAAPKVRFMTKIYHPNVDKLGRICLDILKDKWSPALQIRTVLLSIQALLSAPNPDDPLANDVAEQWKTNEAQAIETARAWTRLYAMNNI
Apaf-1 inh: human Apaf-1 inhibition; reconstituted apoptosome caspase-3 activity, DEVD-Rh110 fluorescence; inhibition, % at 20 µM; hit rate 0.71% among 330,000; AID 489030; active = inhibition of at least 40% at 20 µM;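 also: plate controls were DMSO wells for no effect and DEVD-CHO caspase inhibitor wells for full effect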
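Material: reconstituted apoptosome with Apaf-1, cytochrome c, caspase-9, procaspase-3, dATP. Technique: Rh110 fluorescence intensity. Buffer or medium: pH 7.5 Hepes buffer with CHAPS, BSA, DTT. Times: 30 min plus 50 min, RT.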
MPTP block: inhibitors of mitochondrial permeability transition pore; hit rate 1.4% among 360,000; AID 602449; inhibition, % at 10 µM; isolated mouse mitochondria, Ca2+ swelling absorbance, 30 min;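 active = inhibition of 50% or more, scaled per plate between neutral and stimulator controls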;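 also: 0% = DMSO wells given calcium and 100% = 1 mM EGTA wells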
iPSC survival up: increases survival of single human iPS cells; survival enhancement, % at 20 µM; hiPSC single-cell survival, ATPlite luminescence; 100% = ROCK inhibitor wells, 0% = DMSO; hit rate 0.044% among 360,000; AID 602274; in the data active = survival enhancement above about 18%;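 also: cells exposed to compounds for 16 hours before the ATP read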
beta cell repl: induces beta-cell replication in MIN6 cells. hit rate 0.29% among 330,000. MIN6 cells proliferation, ATPlite luminescence, 48 h; cells starved in 0.2% serum; 100% = growth in 10% serum. proliferation, % at 10 µM;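 active = compounds whose signal lies at least 3.5 SD above the mean of all wells on their plate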;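 also: 0% = DMSO-treated cells in low-serum medium and 100% = 10% serum control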
Granule exo inh: lytic granule exocytosis inhibition; hit rate 0.66% among 360,000; TALL-104 LAMP-1 surface exposure, flow cytometry; cells stimulated with thapsigargin and PMA; inhibition, % at 10 µM;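 active = inhibition above about 55%, limit read from the data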
Rh123 counter: membrane potential counter-screen of mitochondrial pore inhibitors | inhibition, % at 10 µM | hit rate 78% among 5,000 | shares compounds with MPTP block | isolated mitochondria, Rhodamine 123 fluorescence; in the data active = inhibition above about 22%;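 also: 0% = DMSO vehicle and 100% = positive control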
MPTP swell DR: dose response confirmation of mitochondrial permeability transition pore inhibitors. shares compounds with MPTP block. isolated mitochondria swelling, absorbance. IC50, µM. hit rate 58% among 780. AID 651561; in the data active = IC50 below about 20 µM
MPTP cs DR: counter-screen for mitochondrial permeability transition pore inhibitors, dose response. isolated mitochondria counterscreen, fluorescence read-out. shares compounds with MPTP block. IC50, µM. hit rate 49% among 780. AID 651564; in the data active = IC50 below about 80 µM
Starred values were filed as active, the others as inactive; . = no result shown.

SMILES	UBC13 polyUb	Apaf-1 inh	MPTP block	iPSC survival up	beta cell repl	Granule exo inh	Rh123 counter	others
COc1ccc(N2CCN(S(=O)(=O)c3ccc4c(c3)NC(=O)C(C)S4)CC2)cc1 (stereo not drawn)	6	16	8	0	-4	8	.
CN1CC=C2C(C#N)=C(N)C(C#N)(C#N)[C@H](c3ccoc3)[C@H]2C1	-24	25	1	-4	0	-2	.
COc1ccc(S(=O)(=O)N2CCN(c3ccc(C)cc3C)CC2)cc1OC	8	4	57*	4	-6	0	82*
COc1ccc(OCC(=O)N2CCN(c3nnc(-c4ccc(C)cc4)c4ccccc34)CC2)cc1	-2	6	60*	0	-4	-2	15	MPTP swell DR=20*;MPTP cs DR=22*
O=[N+]([O-])c1ccc(OCCCCN2CCc3ccccc3C2)cc1	-3	13	1	-1	-4	10	.
CC1CCN(S(=O)(=O)c2ccc(NC(=O)Cn3nnc(-c4ccccc4)n3)cc2)CC1	-3	3	54*	-1	-3	2	56*
CCCc1nc2ccc(C)cn2c1Cc1ccsc1	.	.	0	-1	.	-4	.
COc1cccc(Nc2nc3ccccc3nc2NS(=O)(=O)c2cccs2)c1	-6	-2	58*	-2	-5	-3	71*
S=C(Nc1ccc(Cl)c(Cl)c1)NC1CCCCC1	6	15	96*	-1	-6	1	75*
Nc1nonc1N/N=C/c1c(O)ccc2ccccc12	38	23	56*	2	-3	2	74*
CC1=CC(=O)O[C@@H]1[C@@]1(C)C[C@H]2OC(=O)C[C@H]3[C@@H](C)C(=O)C(O)=C1[C@@]23CO	0	-9	-2	2	-2	-1	.
CCc1cc(-c2cnnn2Cc2ccccc2)ccc1-c1cn(CC(C)C)nn1	.	.	1	6	.	5	.
CCc1ccccc1NC(=O)c1ccc2c(O)c(S(=O)(=O)c3ccc(OC)cc3)c(=O)[nH]c2c1	-14	0	-1	0	0	-18	.
Cc1ccc(C(=O)c2nccn2C)cc1C	-2	9	-1	0	1	-4	.
Cc1cc(C)n2c(NC3CCCCC3)c(-c3cccnc3)nc2n1	.	.	1	1	.	-1	.
O=C(Nc1nnc(S(=O)(=O)N2CCCCCC2)s1)c1ccc(Br)cc1	-2	8	60*	0	-6	-2	29*
Nc1sccc1C(=O)NCc1ccccc1	.	.	1	.	.	7	.
Cc1cccc(/C=N\NC(=O)c2ccc(Cl)cc2)c1O	-1	-1	74*	-2	-5	0	80*
Cc1ccc(/C=N/Nc2ccnc3cc(Cl)ccc23)c(C)c1	0	1	64*	-5	-6	42	92*
Cc1onc(-c2ccccc2Cl)c1C(=O)Nc1cccc2cccnc12	9	12	23	-1	-7	51	.
CC1(c2ccccc2)CC(C)(C)N2C(=O)/C(=C3\SC(=S)NC3=O)c3cccc1c32 (stereo not drawn)	.	.	102*	-1	.	-1	63*
O=C(Nc1ccc(OC(F)(F)F)cc1)N1CCN(c2ccnc3cc(Cl)ccc23)CC1	-4	18	96*	-1	-4	4	81*
CCCCCCCCNc1ncnc2[nH]ncc12	.	.	71*	0	.	6	71*
O=C(/C=C/c1ccc([N+](=O)[O-])cc1)c1ccco1	8	-11	0	0	-5	0	.
COc1cc(C[C@@H]2C(=O)OC[C@H]2Cc2ccc(OC)c(OC)c2)ccc1O	5	4	92*	1	-7	0	80*

High-throughput results (PubChem BioAssay)
